Experiment [1] has as its target T1, Mitogen-activated protein kinase 12 (Homo sapiens) (UniProt P53778).
T1 sequence (whole entry): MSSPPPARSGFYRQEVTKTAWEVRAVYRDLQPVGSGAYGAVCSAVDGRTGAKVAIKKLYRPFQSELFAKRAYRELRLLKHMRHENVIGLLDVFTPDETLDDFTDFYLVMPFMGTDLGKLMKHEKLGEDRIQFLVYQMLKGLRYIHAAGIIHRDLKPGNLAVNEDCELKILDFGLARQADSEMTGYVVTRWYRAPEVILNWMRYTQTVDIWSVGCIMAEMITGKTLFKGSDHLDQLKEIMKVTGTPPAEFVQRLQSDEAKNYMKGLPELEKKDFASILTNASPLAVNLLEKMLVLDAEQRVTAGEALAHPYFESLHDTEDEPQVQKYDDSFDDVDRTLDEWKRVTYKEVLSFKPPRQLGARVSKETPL
Description: Inhibition of p38-gamma assessed as residual enzyme activity at 10 uM relative to untreated control. An outline of the steps:
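p38γ and p38δ MAPK run at 5 µM [γ-33P]ATP, and p38α at 50 µM, each with 10 mM Mg acetate. Buffer 50 mM Tris/HCl pH 7.5, 0.1 mM EGTA, 0.1% 2-mercaptoethanol. 10 µM compound, 30 min at 21 °C. P81 filter capture. Residual activity relative to control, duplicates.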

Experiment [2] has as its target Tyrosine-protein kinase CSK (Homo sapiens) (UniProt P41240). Put plainly: Inhibition of CSK assessed as residual enzyme activity at 10 uM relative to untreated control. An outline of the steps: (§1)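 Kinases of human origin, except CK1δ, which is rat. Run in 50 mM Tris/HCl pH 7.5, 0.1 mM EGTA, 0.1% 2-mercaptoethanol and 10 mM Mg acetate, with [γ-33P]ATP at 20 µM, 30 min at 21 °C. Acid-stopped and captured on P81 filters. Compound tested at 10 µM; residual % of uninhibited control, duplicate determinations.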

Experiment [3] deals with Protein kinase C zeta type (Homo sapiens) (UniProt Q05513). Description: Inhibition of PKCzeta assessed as residual enzyme activity at 10 uM relative to untreated control.
Experiment [4] concerns the target Calcium/calmodulin-dependent protein kinase type 1 (Homo sapiens) (UniProt Q14012). Put plainly: Inhibition of CaMK1 assessed as residual enzyme activity at 10 uM relative to untreated control.
Experiment [5] has as its target RAC-alpha serine/threonine-protein kinase (Homo sapiens) (UniProt P31749). Put plainly: Inhibition of PKBalpha assessed as residual enzyme activity at 10 uM relative to untreated control. An outline of the steps:
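Radiometric filter-binding assay at 21 °C for 30 min. Mix: 50 mM Tris/HCl pH 7.5, 0.1 mM EGTA, 0.1% 2-mercaptoethanol, 10 mM Mg acetate and [γ-33P]ATP (800 cpm/pmol) at 5 µM. Stopped with orthophosphoric acid and spotted on P81. Compound at 10 µM; activity given as % remaining versus no-inhibitor control, duplicates. Kinases human full-length unless noted.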

The target of experiment [6] is MAP kinase-interacting serine/threonine-protein kinase 1 (Homo sapiens) (UniProt Q9BUB5). Put plainly: Inhibition of MNK1 assessed as residual enzyme activity at 10 uM relative to untreated control. An outline of the steps: (§2)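 Assayed with [γ-33P]ATP at 50 µM and 10 mM Mg acetate in 50 mM Tris/HCl pH 7.5, 0.1 mM EGTA, 0.1% 2-mercaptoethanol, 30 min, 21 °C. Phosphoric acid stop, P81 filter capture. ERK2 and Lck are mouse; AMPK is rat. 10 µM compound; % activity remaining relative to control without inhibitor, duplicates.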

Experiment [7] deals with T2, Serine/threonine-protein kinase D1 (Homo sapiens) (UniProt Q15139).
T2 sequence (whole entry): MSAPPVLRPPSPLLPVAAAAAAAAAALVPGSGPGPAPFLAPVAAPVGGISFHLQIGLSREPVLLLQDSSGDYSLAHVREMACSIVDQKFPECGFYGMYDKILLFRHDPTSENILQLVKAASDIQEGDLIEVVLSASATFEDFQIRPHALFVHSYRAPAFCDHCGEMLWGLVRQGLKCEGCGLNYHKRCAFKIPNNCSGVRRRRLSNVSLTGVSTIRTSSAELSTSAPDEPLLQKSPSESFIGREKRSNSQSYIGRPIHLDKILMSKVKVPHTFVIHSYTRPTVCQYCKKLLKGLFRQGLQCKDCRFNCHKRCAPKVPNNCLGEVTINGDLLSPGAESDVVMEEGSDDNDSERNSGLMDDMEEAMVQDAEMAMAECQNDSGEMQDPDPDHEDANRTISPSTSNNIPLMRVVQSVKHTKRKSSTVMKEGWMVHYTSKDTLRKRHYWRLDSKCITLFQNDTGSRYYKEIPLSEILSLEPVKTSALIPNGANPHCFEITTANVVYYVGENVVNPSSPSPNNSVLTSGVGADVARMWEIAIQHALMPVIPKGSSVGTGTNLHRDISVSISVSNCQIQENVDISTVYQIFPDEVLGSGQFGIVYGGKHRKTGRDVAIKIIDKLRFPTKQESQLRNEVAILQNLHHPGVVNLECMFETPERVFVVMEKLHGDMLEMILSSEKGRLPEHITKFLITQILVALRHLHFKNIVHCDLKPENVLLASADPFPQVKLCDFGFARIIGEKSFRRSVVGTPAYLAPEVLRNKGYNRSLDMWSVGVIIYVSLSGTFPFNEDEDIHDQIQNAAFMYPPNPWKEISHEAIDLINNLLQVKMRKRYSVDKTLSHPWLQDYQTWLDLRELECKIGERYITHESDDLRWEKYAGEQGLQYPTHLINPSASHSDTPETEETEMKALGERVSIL
Put plainly: Inhibition of PKD1 assessed as residual enzyme activity at 10 uM relative to untreated control.

Experiment [8] in a line: Inhibition of AMPK assessed as residual enzyme activity at 10 uM relative to untreated control. An outline of the steps: as §2
In experiment [9] the target is Homeodomain-interacting protein kinase 3 (Homo sapiens) (UniProt Q9H422). Put plainly: Inhibition of HIPK3 assessed as residual enzyme activity at 10 uM relative to untreated control. An outline of the steps:
as §1

Experiment [10] deals with Lck (Mus musculus). Description: Inhibition of Lck assessed as residual enzyme activity at 10 uM relative to untreated control.

Sequence of Calcium/calmodulin-dependent protein kinase type 1 (Homo sapiens) (Q14012 whole entry, looked up): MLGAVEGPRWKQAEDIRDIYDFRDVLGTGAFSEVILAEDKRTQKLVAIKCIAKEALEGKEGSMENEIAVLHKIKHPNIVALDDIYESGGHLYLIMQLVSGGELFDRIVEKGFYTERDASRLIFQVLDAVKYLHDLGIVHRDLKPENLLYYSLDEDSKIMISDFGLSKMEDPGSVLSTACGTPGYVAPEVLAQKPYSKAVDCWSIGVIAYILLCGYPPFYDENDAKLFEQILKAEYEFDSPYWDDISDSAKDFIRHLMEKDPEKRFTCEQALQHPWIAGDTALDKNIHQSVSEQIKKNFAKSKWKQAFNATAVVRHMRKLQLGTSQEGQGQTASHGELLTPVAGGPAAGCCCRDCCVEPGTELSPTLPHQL
Sequence of Tyrosine-protein kinase CSK (Homo sapiens) (P41240 2-450 limits assumed): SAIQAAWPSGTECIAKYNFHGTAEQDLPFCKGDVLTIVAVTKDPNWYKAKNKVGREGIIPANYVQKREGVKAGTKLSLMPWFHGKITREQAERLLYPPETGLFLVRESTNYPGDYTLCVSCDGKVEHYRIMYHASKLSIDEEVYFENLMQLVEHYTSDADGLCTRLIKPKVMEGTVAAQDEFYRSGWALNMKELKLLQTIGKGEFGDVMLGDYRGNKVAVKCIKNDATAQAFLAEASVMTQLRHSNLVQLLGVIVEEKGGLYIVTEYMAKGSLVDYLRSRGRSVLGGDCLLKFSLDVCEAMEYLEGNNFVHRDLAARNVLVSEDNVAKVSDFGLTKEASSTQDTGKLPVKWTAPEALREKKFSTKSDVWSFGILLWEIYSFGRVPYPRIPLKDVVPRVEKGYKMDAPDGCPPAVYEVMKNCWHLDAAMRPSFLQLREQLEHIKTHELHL
Sequence of MAP kinase-interacting serine/threonine-protein kinase 1 (Homo sapiens) (Q9BUB5 whole entry, looked up): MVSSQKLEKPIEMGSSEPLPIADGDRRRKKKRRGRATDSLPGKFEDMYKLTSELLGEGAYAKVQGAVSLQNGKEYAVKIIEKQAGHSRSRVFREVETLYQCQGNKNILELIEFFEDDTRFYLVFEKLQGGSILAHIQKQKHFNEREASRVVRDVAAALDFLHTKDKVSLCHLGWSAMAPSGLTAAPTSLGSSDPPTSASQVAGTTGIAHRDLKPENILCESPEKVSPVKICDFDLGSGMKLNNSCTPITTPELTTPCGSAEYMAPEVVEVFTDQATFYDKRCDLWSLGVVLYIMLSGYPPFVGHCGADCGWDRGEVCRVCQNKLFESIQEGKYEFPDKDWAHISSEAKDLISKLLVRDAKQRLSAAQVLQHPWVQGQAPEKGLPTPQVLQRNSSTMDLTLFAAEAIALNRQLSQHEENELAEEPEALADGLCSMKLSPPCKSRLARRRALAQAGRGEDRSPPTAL
Sequence of Homeodomain-interacting protein kinase 3 (Homo sapiens) (Q9H422 whole entry, looked up): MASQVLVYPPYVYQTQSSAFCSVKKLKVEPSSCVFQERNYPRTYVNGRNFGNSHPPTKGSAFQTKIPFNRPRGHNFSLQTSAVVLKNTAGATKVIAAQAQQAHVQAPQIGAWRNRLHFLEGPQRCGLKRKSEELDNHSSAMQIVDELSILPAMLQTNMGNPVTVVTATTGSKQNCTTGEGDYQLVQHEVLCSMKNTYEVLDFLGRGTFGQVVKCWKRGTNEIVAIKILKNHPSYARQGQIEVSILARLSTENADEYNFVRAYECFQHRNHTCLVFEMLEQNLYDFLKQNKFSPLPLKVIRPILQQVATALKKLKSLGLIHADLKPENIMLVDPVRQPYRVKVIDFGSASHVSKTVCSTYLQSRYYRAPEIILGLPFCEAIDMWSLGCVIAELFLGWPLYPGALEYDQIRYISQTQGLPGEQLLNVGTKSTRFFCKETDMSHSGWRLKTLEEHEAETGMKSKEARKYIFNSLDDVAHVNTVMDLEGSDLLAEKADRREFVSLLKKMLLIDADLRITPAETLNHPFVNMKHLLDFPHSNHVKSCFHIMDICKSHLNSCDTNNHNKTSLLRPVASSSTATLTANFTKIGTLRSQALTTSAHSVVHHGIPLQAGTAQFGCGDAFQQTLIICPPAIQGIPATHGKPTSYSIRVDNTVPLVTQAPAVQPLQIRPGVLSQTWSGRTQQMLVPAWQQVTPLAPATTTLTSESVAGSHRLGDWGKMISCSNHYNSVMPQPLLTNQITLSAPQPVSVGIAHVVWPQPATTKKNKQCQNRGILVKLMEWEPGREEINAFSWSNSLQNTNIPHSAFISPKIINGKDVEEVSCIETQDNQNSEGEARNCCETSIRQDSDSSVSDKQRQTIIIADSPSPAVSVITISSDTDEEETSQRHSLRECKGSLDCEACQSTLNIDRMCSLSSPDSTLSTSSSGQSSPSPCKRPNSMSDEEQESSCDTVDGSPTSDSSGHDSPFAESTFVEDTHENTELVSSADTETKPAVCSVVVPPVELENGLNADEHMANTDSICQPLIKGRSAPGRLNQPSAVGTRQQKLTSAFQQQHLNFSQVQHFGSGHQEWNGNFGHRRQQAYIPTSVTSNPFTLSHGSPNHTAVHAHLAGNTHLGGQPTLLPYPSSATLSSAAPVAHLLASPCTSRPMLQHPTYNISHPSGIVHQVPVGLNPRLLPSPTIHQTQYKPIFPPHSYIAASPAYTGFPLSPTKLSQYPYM
Sequence of RAC-alpha serine/threonine-protein kinase (Homo sapiens) (P31749 whole entry): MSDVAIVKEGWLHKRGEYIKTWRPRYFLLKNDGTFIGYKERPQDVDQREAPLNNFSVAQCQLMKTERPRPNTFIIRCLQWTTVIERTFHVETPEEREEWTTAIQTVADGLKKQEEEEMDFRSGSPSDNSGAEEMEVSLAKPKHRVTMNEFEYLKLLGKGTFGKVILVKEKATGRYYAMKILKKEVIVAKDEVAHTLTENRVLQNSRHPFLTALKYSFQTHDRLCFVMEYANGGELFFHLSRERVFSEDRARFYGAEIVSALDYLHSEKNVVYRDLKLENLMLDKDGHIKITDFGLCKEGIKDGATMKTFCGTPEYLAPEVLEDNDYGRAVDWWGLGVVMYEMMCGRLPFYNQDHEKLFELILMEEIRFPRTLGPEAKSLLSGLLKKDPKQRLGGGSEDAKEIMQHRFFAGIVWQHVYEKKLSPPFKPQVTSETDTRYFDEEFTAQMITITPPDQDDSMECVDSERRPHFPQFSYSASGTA
Sequence of Protein kinase C zeta type (Homo sapiens) (Q05513 whole entry, looked up): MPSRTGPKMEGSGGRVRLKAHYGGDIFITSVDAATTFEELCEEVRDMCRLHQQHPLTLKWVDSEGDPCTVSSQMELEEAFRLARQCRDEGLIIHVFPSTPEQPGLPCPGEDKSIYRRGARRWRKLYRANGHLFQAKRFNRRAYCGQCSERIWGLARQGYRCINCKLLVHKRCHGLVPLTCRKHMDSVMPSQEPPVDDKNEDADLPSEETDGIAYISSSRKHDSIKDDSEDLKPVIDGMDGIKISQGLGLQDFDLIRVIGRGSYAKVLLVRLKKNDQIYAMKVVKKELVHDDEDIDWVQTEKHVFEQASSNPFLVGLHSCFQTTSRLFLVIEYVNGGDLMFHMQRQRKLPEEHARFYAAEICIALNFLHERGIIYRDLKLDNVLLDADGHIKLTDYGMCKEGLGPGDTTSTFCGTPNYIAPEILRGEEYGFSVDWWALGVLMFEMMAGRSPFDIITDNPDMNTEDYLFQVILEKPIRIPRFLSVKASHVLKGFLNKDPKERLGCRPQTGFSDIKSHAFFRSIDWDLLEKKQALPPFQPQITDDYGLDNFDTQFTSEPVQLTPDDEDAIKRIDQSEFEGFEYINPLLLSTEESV

Consider `O=Cc1c[nH]c2c1ccc1c3ccccc3[nH]c12`, for which the Activity in experiment [1] amounted to 74%; in [2], 74%; in experiment [3] it was 83%; in [4] it was 71%; in [5] it was 96%; in [6] it was 27%. For the same compound, the Activity in [7] was 28%; in experiment [8], 59%; in [9] it was 64%.
Regarding `c1ccc2c(c1)[nH]c1c3cc[nH]c3ccc21`, the Activity in experiment [10] worked out at 81%; in experiment [1], 111%; in experiment [2], 72%; in experiment [3], 87%; in [4], 80%; in experiment [5], 110%. The Activity in [6] was determined as 101%; in [7], 71%; in experiment [8], 79%; in experiment [9] it was 106%.
Turning to `O=Cc1c[nH]c2ccc3c4ccccc4[nH]c3c12`, the Activity in experiment [10] was found to be 114%; in experiment [1], 109%; in experiment [2] it was 87%; in [3], 91%; in experiment [4] it was 36%; in experiment [5] it was 112%. In addition, the Activity in experiment [6] is 106%; in experiment [7] it was 87%; in experiment [8], 85%; in experiment [9] it was 100%.
Turning to `c1ccc2c(c1)[nH]c1c2ccc2cc[nH]c21`, the Activity is 88% in experiment [10]; 111% in experiment [1]; 98% in experiment [2]; 91% in [3]; 29% in experiment [4]; 120% in experiment [5]. For the same compound, the Activity in experiment [6] turned out to be 69%; in experiment [7], 83%; in experiment [8], 80%; in experiment [9], 97%.

Source of the values: ChEMBL document CHEMBL1154186, “Synthesis, kinase inhibitory potencies, and in vitro antiproliferative evaluation of new Pim kinase inhibitors” (J Med Chem, 2009).
